Results on two molecules are retold here after ChEMBL document CHEMBL1143653, “Discovery of a (1H-benzoimidazol-2-yl)-1H-pyridin-2-one (BMS-536924) inhibitor of insulin-like growth factor I receptor kinase with in vivo antitumor activity” (J Med Chem, 2005).

Series [1] addresses T1, Cytochrome P450 3A4 (Homo sapiens, UniProt P08684). The series is described as follows: Concentration required to inhibit cytochrome P450 isozyme CYP3A4-BzRes in vitro by 50%. The series is classed as ADME.
For another series, the target named is Cytochrome P450 2C19 (Homo sapiens, UniProt P33261). In words: Concentration required to inhibit cytochrome P450 isozyme CYP2C19 in vitro by 50%. The series is classed as ADME.
Cytochrome P450 2C19, sequence (P33261 whole entry): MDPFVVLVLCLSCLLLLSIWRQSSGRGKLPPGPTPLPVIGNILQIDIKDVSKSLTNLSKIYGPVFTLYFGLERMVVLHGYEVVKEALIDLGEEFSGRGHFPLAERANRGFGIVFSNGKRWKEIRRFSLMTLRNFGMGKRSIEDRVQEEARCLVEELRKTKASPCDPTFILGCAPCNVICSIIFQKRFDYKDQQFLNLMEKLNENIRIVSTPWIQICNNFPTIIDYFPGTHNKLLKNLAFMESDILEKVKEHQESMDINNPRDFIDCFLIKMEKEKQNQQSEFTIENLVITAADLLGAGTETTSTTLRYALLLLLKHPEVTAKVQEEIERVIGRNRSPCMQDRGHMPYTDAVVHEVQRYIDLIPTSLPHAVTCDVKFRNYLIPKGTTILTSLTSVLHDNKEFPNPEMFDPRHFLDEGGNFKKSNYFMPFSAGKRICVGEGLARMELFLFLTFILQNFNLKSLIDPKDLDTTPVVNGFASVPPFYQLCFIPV
Another series deals with Cytochrome P450 2C9 (Homo sapiens, UniProt P11712). The series is described as follows: Concentration required to inhibit Cytochrome P450 2C9 in vitro by 50%.
Cytochrome P450 2C9, sequence (P11712 whole entry): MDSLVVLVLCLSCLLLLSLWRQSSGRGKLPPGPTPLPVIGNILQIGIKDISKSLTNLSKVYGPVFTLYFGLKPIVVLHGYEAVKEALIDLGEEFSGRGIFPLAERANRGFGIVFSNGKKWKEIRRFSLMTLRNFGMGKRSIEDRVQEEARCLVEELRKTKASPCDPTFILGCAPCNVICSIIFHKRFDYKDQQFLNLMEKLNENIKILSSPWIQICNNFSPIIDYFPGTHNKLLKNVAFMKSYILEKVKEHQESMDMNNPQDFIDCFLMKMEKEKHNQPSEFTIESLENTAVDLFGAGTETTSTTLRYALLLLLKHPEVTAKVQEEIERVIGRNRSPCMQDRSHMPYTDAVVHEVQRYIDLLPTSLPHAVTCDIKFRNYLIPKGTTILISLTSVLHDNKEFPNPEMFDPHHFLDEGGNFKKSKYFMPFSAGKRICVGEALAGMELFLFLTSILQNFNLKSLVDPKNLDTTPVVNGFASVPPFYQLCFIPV
Another series deals with T2, Cytochrome P450 1A2 (Homo sapiens, UniProt P05177).
T2 sequence (P05177 whole entry): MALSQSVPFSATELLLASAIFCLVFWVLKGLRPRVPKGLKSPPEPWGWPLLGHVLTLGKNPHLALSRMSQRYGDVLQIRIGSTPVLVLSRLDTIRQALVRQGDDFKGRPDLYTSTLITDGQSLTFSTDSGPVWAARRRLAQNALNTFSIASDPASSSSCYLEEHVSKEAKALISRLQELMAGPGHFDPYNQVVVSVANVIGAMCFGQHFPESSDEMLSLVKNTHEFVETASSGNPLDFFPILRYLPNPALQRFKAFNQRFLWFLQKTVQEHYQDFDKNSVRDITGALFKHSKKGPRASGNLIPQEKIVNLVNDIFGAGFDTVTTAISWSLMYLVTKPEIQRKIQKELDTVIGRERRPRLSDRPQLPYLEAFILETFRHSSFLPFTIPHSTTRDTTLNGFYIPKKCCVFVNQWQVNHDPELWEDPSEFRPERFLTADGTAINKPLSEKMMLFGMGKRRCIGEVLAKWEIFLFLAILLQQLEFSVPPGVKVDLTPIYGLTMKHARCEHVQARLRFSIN
The series is described as follows: Concentration required to inhibit Cytochrome P450 1A2 in vitro by 50%. The series is classed as ADME.

In series [2] the target is T1, Cytochrome P450 3A4. The series is described as follows: Concentration required to inhibit cytochrome P450 isozyme CYP3A4-BFC in vitro by 50%. The series is classed as ADME.
Series [3] can be described thus: Maximum concentration in rat administered orally at 50 mg/kg. The class given is ADME, organism-based. Also noted: dose 50 mg/kg, route oral. The settings on record: in vivo, po.
Series [4] is described as follows: Steady-state volume of distribution in dog when administered intravenously at 2 mg/kg. The class given is ADME, organism-based, Canis lupus familiaris. The settings on record: in vivo, iv, read-out: Vss. Also noted: dose 2 mg/kg, route intravenous.
The nature of series [5]: Steady-state volume of distribution in mouse when administered intravenously at 4 mg/kg. The class given is ADME, organism-based. Also noted: dose 4 mg/kg, route intravenous. The settings on record: in vivo, iv, read-out: Vss.
Series [6] is described as follows: Steady-state volume of distribution in monkey when administered intravenously at 2 mg/kg. The class given is ADME, organism-based. Also noted: dose 2 mg/kg, route intravenous. The settings on record: cercopithecidae, in vivo, iv, read-out: Vss.
A short description of series [7]: Bioavailability in rat administered perorally at 50 mg/kg. Conditions: in vivo, po. The class given is ADME, organism-based.
Series [8] can be described thus: Maximum concentration in monkey administered orally at 5 mg/kg. The class given is ADME, organism-based. Also noted: dose 5 mg/kg, route oral. Conditions: cercopithecidae, in vivo, po.
Series [9] in a line: In vitro inhibitory concentration against MDA PCa-2b (prostate) cell line with ATP concentration at 1/2Km. The class given is functional, Homo sapiens.
Series [10] is described as follows: Steady-state volume of distribution in rat when administered intravenously at 4 mg/kg. Also noted: dose 4 mg/kg, route intravenous. The series is classed as ADME, organism-based. Conditions: in vivo, iv, read-out: Vss.
A short description of series [11]: Total clearance in monkey at 2 mg/kg intravenous dose. The series is classed as ADME, organism-based. Also noted: dose 2 mg/kg, route intravenous. The settings on record: cercopithecidae, in vivo, read-out: CLtot.
For a further series, the system named is COLO 205. The series is described as follows: In vitro inhibitory concentration against COLO 205 (colon) cell line with ATP concentration at 1/2Km. The series is classed as functional, cell-based. Conditions: Homo sapiens.
The nature of series [12]: Bioavailability in dog at 5 mg/kg oral dose. The class given is ADME, organism-based, Canis lupus familiaris. The settings on record: in vivo.
The next series relates to MCF7. In words: In vitro inhibitory concentration against MCF-7(breast) cell line with ATP concentration at 1/2Km. The class given is functional, cell-based. Conditions: Homo sapiens.
Series [13] in a line: Total clearance in rat when administered intravenously at 4 mg/kg. Also noted: dose 4 mg/kg, route intravenous. The settings on record: in vivo, iv, read-out: CLtot. The series is classed as ADME, organism-based.
Series [14] can be described thus: Bioavailability in monkey at 5 mg/kg oral dose. The class given is ADME, organism-based. The settings on record: cercopithecidae, in vivo.
Series [15] in a line: In vitro inhibitory concentration against Geo (colon) cell line with ATP concentration at 1/2Km. The series is classed as functional, Homo sapiens.
Another series concerns RD. The series is described as follows: In vitro inhibitory concentration against RD1 (rhabdomyosarcoma) cell line with ATP concentration at 1/2Km. Conditions: Homo sapiens. The class given is functional, cell-based.
Series [16] is described as follows: Maximum concentration in dog administered orally at 5 mg/kg. Conditions: in vivo, po. Also noted: dose 5 mg/kg, route oral. The series is classed as ADME, organism-based, Canis lupus familiaris.
The nature of series [17]: Total clearance in dog when administered intravenously at 2 mg/kg. The class given is ADME, organism-based, Canis lupus familiaris. Conditions: in vivo, iv, read-out: CLtot. Also noted: dose 2 mg/kg, route intravenous.
Series [18] is described as follows: Total clearance in mouse when administered intravenously at 4 mg/kg. The series is classed as ADME, organism-based. Also noted: dose 4 mg/kg, route intravenous. The settings on record: in vivo, iv, read-out: CLtot.
A short description of series [19]: Bioavailability in mouse administered perorally at 20 mg/kg. Conditions: in vivo, po. The class given is ADME, organism-based.
In series [20] the target is Dual specificity mitogen-activated protein kinase kinase 1 (Homo sapiens, UniProt Q02750). The series is described as follows: In vitro inhibitory concentration against MEK with ATP concentration at 1/2Km. The method in brief:
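Cell-free kinase inhibition assay. ATP was set at ½ Km, determined separately for each kinase, and the IC50 was derived under that condition.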

A short description of series [21]: Maximum concentration in mouse administered orally at 20 mg/kg. The series is classed as ADME, organism-based. Also noted: dose 20 mg/kg, route oral. The settings on record: in vivo, po.

pIC50: −log10 of the molar value.

The term pIC50 denotes the IC50 on a negative log10 scale, so that one unit is a factor of ten. As a reminder, the Cmax is the highest concentration seen after dosing. Broadly, the bioavailability is the share of a dose that reaches the circulation, judged against a reference dose that is usually intravenous.

T1 sequence (P08684 whole entry): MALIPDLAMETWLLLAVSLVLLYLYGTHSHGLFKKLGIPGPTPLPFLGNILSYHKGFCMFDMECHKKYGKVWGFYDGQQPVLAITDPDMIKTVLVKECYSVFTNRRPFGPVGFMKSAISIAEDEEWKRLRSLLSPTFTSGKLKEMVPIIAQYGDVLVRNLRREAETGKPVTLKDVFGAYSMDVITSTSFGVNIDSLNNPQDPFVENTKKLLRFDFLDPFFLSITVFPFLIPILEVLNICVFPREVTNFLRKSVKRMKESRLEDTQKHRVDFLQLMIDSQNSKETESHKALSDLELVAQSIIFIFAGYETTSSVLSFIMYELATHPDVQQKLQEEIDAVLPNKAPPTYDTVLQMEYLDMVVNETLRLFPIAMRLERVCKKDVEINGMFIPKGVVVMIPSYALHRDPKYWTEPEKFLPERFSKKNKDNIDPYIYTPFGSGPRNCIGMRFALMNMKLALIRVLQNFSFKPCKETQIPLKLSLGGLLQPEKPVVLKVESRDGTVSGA
Dual specificity mitogen-activated protein kinase kinase 1, sequence (Q02750 whole entry): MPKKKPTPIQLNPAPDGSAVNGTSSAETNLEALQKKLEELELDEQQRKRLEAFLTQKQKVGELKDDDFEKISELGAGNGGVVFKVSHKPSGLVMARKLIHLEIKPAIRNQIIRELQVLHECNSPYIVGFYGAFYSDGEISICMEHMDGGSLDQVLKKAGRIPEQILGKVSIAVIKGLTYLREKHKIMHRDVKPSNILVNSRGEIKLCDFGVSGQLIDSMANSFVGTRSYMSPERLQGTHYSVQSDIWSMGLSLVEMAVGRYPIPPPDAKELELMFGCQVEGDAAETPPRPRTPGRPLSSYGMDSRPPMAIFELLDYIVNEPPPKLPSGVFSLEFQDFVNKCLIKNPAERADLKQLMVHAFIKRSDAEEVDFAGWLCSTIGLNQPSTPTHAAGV

In the case of `Cc1cc(-n2ccnc2)cc2[nH]c(-c3c(NCC(O)c4cccc(Cl)c4)cc[nH]c3=O)nc12` (configuration not stated), the pIC50 on Cytochrome P450 3A4 [1] is over 7.74; against Cytochrome P450 2C19, 7.59; on Cytochrome P450 2C9 it was over 7.74; against Cytochrome P450 1A2, over 7.74; against Cytochrome P450 3A4 [2], over 7.74.

With `Cc1cc(N2CCOCC2)cc2[nH]c(-c3c(NC[C@@H](O)c4cccc(Cl)c4)cc[nH]c3=O)nc12`, the Cmax amounted to 69 µM in series [3], 1300 nM in [8], 4.1 µM in [16] and 3.8 µM in series [21]. In addition, the Vd in series [4] turned out to be 1.3 L/kg; in [5], 1.9 L/kg; in series [6], 1.4 L/kg; in series [10], 0.8 L/kg. The bioavailability in [7] was over 100%; in series [12], 70%; in [14], 32%; in series [19], 50%. Also, the negative-log IC50 (pIC50) was 6.71 in [9]; 6.67 with COLO 205; 6.34 with MCF7; 6.49 in series [15]; 6.69 in the series with RD; 6.74 in [20]. The clearance in series [11] amounted to 16.5 mL/min/kg; in [13], 5.8 mL/min/kg; in series [17], 4.1 mL/min/kg; in series [18], 37.8 mL/min/kg.
